Data on 13 molecules can be found in ChEMBL document CHEMBL1177731, “Complementarity between a docking and a high-throughput screen in discovering new cruzain inhibitors” (J Med Chem, 2010).

Each structure is given as a SMILES string. Calls of active or inactive are those of the source. The rule behind the calls is not given here.

Experiment [1] has as its target T1, Cruzipain (Trypanosoma cruzi, UniProt P25779). The experiment in a line: Inhibition of Trypanosoma cruzi cruzain assessed as Z-Phe-Arg-aminomethylcoumarin cleavage.
The nature of experiment [2]: Inhibition of beta lactamase. The method, boiled down:
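AmpC β-lactamase (1 nM final) with CENTA substrate (100 μM final; Km 48 μM) in 50 mM potassium phosphate, pH 7.0. Cleavage was read as absorbance at 405 nm over 3 min, and activity was taken from initial rates. Each compound was run twice: without Triton X-100 after a 5 min enzyme preincubation before substrate, and with 0.01% Triton X-100 with no preincubation. Inhibition was then compared between the two conditions.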

Experiment [3] addresses T1, Cruzipain. The experiment in a line: Inhibition of Trypanosoma cruzi cruzain assessed as Z-Phe-Arg-aminomethylcoumarin cleavage by competitive binding assay. Summed up: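 Cruzain (0.4 nM) in 0.1 M sodium acetate pH 5.5, 5 mM DTT, 0.01% Triton X-100. Each compound tested at four or more concentrations against seven Z-FR-AMC levels (0.31-20 μM, 2-fold steps). Activity from initial rates over 5 min. Ki derived from Lineweaver-Burk and Dixon plots.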

T1 sequence (P25779 whole entry): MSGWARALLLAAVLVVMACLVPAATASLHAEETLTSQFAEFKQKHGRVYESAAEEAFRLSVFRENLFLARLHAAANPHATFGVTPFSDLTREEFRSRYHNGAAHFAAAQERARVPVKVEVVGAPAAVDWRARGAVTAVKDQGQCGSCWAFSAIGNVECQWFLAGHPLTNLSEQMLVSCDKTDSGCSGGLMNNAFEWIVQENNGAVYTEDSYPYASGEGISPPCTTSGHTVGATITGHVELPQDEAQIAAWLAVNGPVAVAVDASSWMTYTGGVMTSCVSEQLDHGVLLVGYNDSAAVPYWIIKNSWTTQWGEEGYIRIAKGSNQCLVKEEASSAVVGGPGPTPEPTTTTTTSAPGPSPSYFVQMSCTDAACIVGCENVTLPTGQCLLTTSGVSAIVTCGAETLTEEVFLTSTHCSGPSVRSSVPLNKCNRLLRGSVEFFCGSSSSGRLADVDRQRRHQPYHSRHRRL

Regarding `COCCn1c(C)cc(C(=O)COC(=O)CNC(=O)c2ccccc2)c1C`, the IC50 in experiment [1] stood at 18000 nM. For the same molecule, the inhibition result in experiment [2] is “inactive”.

For `Clc1ccc2[nH]c3c(NCCCN4CCOCC4)ncnc3c2c1`, the Ki in experiment [3] was 2000 nM.

As to `Cc1ccccc1OCC(=O)NCC(=O)OCC(=O)c1ccc2ccccc2c1`, the IC50 in experiment [1] is 700 nM. The inhibition entry in experiment [2] is “inactive”.

Take `O=C(CNC(=O)c1ccc(Cl)cc1)OC(C(=O)Nc1ccc(Cl)cc1C(F)(F)F)c1ccccc1` (stereo unspecified): in experiment [1], the IC50 is 700 nM. In addition, the inhibition entry in experiment [2] is “inactive”.

For `COc1ccc(Cl)cc1NC(=O)COC(=O)C(CC(C)C)N1C(=O)C2CC=CCC2C1=O` (stereo unspecified), in experiment [1], the IC50 was 1000 nM. Also, in experiment [2], the inhibition result was “inactive”.

On to `O=C(CNC(=O)c1ccccc1)OC(C(=O)Nc1cc(C(F)(F)F)ccc1Cl)c1ccccc1` (stereo unspecified), for which the IC50 in experiment [1] stood at 300 nM. In addition, in experiment [3], the Ki amounted to 65 nM. Further, the inhibition result in experiment [2] was “inactive”.

`COc1ccc(NC(=O)COC(=O)C(CC(C)C)N2C(=O)C3CC=CCC3C2=O)cc1Cl` (stereo unspecified): in experiment [3], the Ki was 800 nM.

With `CC(C)C(NC(=O)c1ccco1)C(=O)NCC(c1ccco1)N1CCCCC1` (stereo unspecified), in experiment [1], the IC50 turned out to be 7000 nM. Moreover, in experiment [3], the Ki came out at 6000 nM. The inhibition result in experiment [2] was “inactive”.

With `Cc1cc(NC(=O)COC(=O)C(Cc2ccccc2)NC(=O)c2ccco2)no1` (stereo unspecified), the IC50 in experiment [1] turned out to be 38000 nM. In addition, the inhibition entry in experiment [2] is “inactive”.

Take `O=C(CNC(=O)c1ccc(Cl)cc1)OCC(=O)c1ccc2c(c1)OCCO2`: in experiment [1], the IC50 was 500 nM. For the same molecule, the inhibition entry in experiment [2] is “inactive”.

In the case of `Cc1cc(C(=O)NCC(=O)OC(C(=O)Nc2cc(C(F)(F)F)ccc2Cl)c2ccccc2)ccc1[N+](=O)[O-]` (stereo unspecified), the IC50 in experiment [1] was 400 nM. The inhibition result in experiment [2] was “inactive”.

As for `Cc1cc(NC(=O)COC(=O)C(Cc2c[nH]c3ccccc23)NC(=O)c2ccc(F)cc2)no1` (stereo unspecified), the IC50 in experiment [1] stood at 3000 nM. In addition, the inhibition result in experiment [2] was “inactive”.

With `CC(NC(=O)c1ccccc1Cl)C(=O)OC(C(=O)Nc1cc(C(F)(F)F)ccc1Cl)c1ccccc1` (stereo unspecified), the IC50 in experiment [1] came to 11000 nM. Moreover, the inhibition result in experiment [2] was “inactive”.
